Reference: ChEMBL document CHEMBL1151964, “Divergent modes of enzyme inhibition in a homologous structure-activity series” (J Med Chem, 2009)
Activity calls are given as the source filed them. No cut-off for these calls is given here.

Experiments:
Cruzipain [1] = target: T1, Cruzipain (Trypanosoma cruzi, UniProt P25779); test: Inhibition of Trypanosoma cruzi cruzain preincubated for 5 mins before substrate addition
In short: (§1)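 Cruzain IC50s were measured from dose-response curves with Triton X-100 in the assay buffer at either 0.01% or 0.001%. At 0.001% Triton, some runs included pre-incubation with BSA.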

Cruzipain [2] = target: T1, Cruzipain; test: Inhibition of Trypanosoma cruzi cruzain preincubated for 5 mins before substrate addition in presence of 0.001% Triton X-100; in short: as §1
Cruzipain [3] = target: T1, Cruzipain; test: Inhibition of Trypanosoma cruzi cruzain preincubated for 5 mins before substrate addition in presence of 0.01% Triton X-100; in short: as §1
[4] = target: Cruzipain (Trypanosoma cruzi) (UniProt P25779); test: Inhibition of Trypanosoma cruzi cruzain assessed as colloidal aggregates particles formation after 5 mins by flow cytometry
Sequence of Cruzipain (Trypanosoma cruzi) (P25779 123-467 limits assumed): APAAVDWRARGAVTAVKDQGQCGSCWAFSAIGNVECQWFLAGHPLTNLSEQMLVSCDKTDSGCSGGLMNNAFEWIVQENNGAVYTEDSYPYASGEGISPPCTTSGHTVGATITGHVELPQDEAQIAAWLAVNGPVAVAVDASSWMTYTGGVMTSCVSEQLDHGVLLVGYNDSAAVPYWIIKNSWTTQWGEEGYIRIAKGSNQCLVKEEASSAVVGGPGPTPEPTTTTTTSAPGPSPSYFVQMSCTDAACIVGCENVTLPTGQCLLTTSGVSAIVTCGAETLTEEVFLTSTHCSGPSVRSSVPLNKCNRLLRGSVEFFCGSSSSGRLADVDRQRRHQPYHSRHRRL
In short: (§2)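 Particle (aggregate) formation was assessed by flow cytometry, with some samples checked by dynamic light scattering. The value is the lowest concentration tested at which particles were seen.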

[5] = target: Cruzipain (Trypanosoma cruzi) (UniProt P25779); test: Inhibition of Trypanosoma cruzi cruzain assessed as colloidal aggregates particles formation after 5 mins by flow cytometry in presence of 0.001% Triton X-100; in short: as §2
Cruzipain [6] = target: T1, Cruzipain; test: Inhibition of Trypanosoma cruzi cruzain preincubated for 5 mins before substrate addition in presence of 0.001% Triton X-100 with 1 mg/ml bovine serum albumin
[7] = target: Cruzipain (Trypanosoma cruzi) (UniProt P25779); test: Inhibition of Trypanosoma cruzi cruzain at 200 uM preincubated for 5 mins before substrate addition
[8] = Inhibition of Beta-lactamase AmpC at 50 uM preincubated for 5 mins before substrate addition
In short: (§3)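 β-Lactamase AmpC inhibition was tested at the concentration stated, both without and with 0.01% Triton X-100. A compound was called an aggregator when its inhibition was detergent-sensitive.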

[9] = Inhibition of Beta-lactamase AmpC at 100 uM preincubated for 5 mins before substrate addition
In short: (§4)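 AmpC β-lactamase inhibition measured without detergent and with 0.01% Triton X-100, at the compound concentrations listed per compound. A compound was classed as an aggregator if its inhibition was detergent-sensitive.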

[10] = target: Cruzipain (Trypanosoma cruzi) (UniProt P25779); settings: 25 uM
Cruzipain [11] = target: T1, Cruzipain; test: Competitive inhibition of Trypanosoma cruzi cruzain by Lineweaver-Burke plot analysis
[12] = Inhibition of Beta-lactamase AmpC preincubated for 5 mins before substrate addition in presence of 0.01% Triton X-100; in short: as §4
[13] = Inhibition of Beta-lactamase AmpC at 13 uM preincubated for 5 mins before substrate addition; in short: as §3
[14] = target: Cruzipain (Trypanosoma cruzi) (UniProt P25779); test: Inhibition of Trypanosoma cruzi cruzain assessed as colloidal aggregates particles formation at 3.1 uM after 5 mins by dynamic light scattering assay
[15] = target: Cruzipain (Trypanosoma cruzi) (UniProt P25779); settings: 5 uM
[16] = target: Cruzipain (Trypanosoma cruzi) (UniProt P25779); settings: 50 uM

T1 sequence (P25779 whole entry): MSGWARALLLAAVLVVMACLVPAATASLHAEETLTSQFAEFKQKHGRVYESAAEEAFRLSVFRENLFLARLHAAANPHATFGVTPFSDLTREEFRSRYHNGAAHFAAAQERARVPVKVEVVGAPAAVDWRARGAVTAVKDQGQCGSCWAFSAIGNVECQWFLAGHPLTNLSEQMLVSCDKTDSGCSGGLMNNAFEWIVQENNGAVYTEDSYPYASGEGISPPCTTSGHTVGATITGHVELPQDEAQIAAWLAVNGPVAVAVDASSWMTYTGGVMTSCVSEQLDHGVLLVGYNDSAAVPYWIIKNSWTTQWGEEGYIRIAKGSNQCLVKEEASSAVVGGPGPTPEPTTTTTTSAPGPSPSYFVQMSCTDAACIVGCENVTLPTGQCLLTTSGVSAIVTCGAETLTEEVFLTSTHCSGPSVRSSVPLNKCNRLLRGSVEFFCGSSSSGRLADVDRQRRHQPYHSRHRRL

Nc1ccccc1C(=O)OCC(=O)Nc1cc(Cl)ccc1Cl
IC50 (Cruzipain [1]): 58 µM

COc1cc(CNC(=O)c2nnc(-c3ccccc3N)o2)cc(OC)c1OC
IC50 (Cruzipain [1]): > 100 µM

CCN1CCC[C@H]1CNC(=O)c1nnc(-c2ccccc2N)o1
IC50 (Cruzipain [1]): > 100 µM | IC50 (Cruzipain [2]): > 100 µM | IC50 (Cruzipain [3]): > 100 µM | Activity [4]: > 200 µM | Activity [5]: inactive

Nc1ccccc1-c1nnc(C(=O)Nc2cc(-c3cccs3)n[nH]2)o1
IC50 (Cruzipain [1]): 1 µM | IC50 (Cruzipain [6]): 102 µM | IC50 (Cruzipain [2]): 1 µM

Nc1ccccc1-c1nnc(C(=O)NCc2c(Cl)cccc2Cl)o1
IC50 (Cruzipain [2]): 8 µM

Nc1ccccc1-c1nnc(C(=O)NC2CCNCC2)o1
IC50 (Cruzipain [1]): > 100 µM

CCC(NC(=O)COC(=O)c1cccnc1N)c1ccc(Br)cc1 (stereo not drawn)
IC50 (Cruzipain [1]): 84 µM | inhibition [7]: 65% | Activity [5]: 250 nM

Cn1ccc(NC(=O)c2nnc(-c3ccccc3N)o2)n1
IC50 (Cruzipain [1]): > 100 µM | IC50 (Cruzipain [2]): > 100 µM | IC50 (Cruzipain [3]): > 100 µM | Activity [4]: 200 µM

Nc1ccccc1-c1nnc(C(=O)Nc2ccc3oc4c(c3c2)CCCC4)o1
IC50 (Cruzipain [1]): 2 µM | IC50 (Cruzipain [2]): 2 µM | Activity [4]: > 100 µM | inhibition [8]: Active

O=C(COC(=O)c1ccccn1)Nc1cc(Cl)ccc1Cl
inhibition [7]: 16% | IC50 (Cruzipain [3]): > 200 µM

Nc1ccccc1-c1nnc(C(=O)NC2Cc3ccccc3C2)o1
IC50 (Cruzipain [1]): 11 µM | IC50 (Cruzipain [3]): 11 µM

Nc1ccccc1-c1nnc(C(=O)N[C@@H]2c3ccccc3C[C@@H]2O)o1
IC50 (Cruzipain [1]): 32 µM

Nc1ccccc1-c1nnc(C(=O)NCc2ccc(C(F)(F)F)c(F)c2)o1
IC50 (Cruzipain [1]): 10 µM

Cc1cc(NC(=O)c2nnc(-c3ccccc3N)o2)n[nH]1
Activity [4]: 50 µM | inhibition [8]: inactive

Nc1ncccc1C(=O)OCC(=O)Nc1cc(Cl)ccc1Cl
inhibition [9]: Active | IC50 (Cruzipain [1]): 77 µM | IC50 (Cruzipain [6]): 116 µM | inhibition [7]: 79% | inhibition [10]: Active | IC50 (Cruzipain [2]): 27 µM | Ki (Cruzipain [11]): 32 µM | inhibition [12]: inactive | Activity [5]: 250 nM

Nc1ncccc1C(=O)OCC(=O)Nc1ccc2c(c1)OCCO2
inhibition [7]: 51% | IC50 (Cruzipain [3]): 182 µM

Nc1ccccc1-c1nnc(C(=O)Nc2ccc3[nH]ncc3c2)o1
IC50 (Cruzipain [1]): 41 µM

CC(C)(C)c1cc(NC(=O)c2nnc(-c3ccccc3N)o2)n[nH]1
Activity [4]: 3.1 µM | inhibition [13]: Active

Cc1nn(-c2ccccc2)nc1CNC(=O)c1nnc(-c2ccccc2N)o1
IC50 (Cruzipain [1]): 7 µM

CC1C2CCC(C)(C2)C1NC(=O)c1nnc(-c2ccccc2N)o1 (stereo not drawn)
IC50 (Cruzipain [1]): 36 µM

Nc1ccccc1-c1nnc(C(=O)NCc2ccc3c(c2)OCO3)o1
IC50 (Cruzipain [1]): 6 µM

Nc1ccccc1-c1nnc(C(=O)NCc2ccccc2OC2CCOCC2)o1
IC50 (Cruzipain [1]): 42 µM

Nc1ccccc1-c1nnc(C(=O)NCc2c(N)cccc2F)o1
IC50 (Cruzipain [1]): 52 µM

Nc1ccccc1-c1nnc(C(=O)NCCCn2ccnc2)o1
IC50 (Cruzipain [1]): > 100 µM

Nc1ccccc1-c1nnc(C(=O)NCc2csc(-c3cccs3)n2)o1
IC50 (Cruzipain [1]): 2 µM | IC50 (Cruzipain [3]): 2 µM

Nc1ccccc1-c1nnc(C(=O)NC2CCc3ccccc32)o1 (stereo not drawn)
IC50 (Cruzipain [1]): 17 µM

Nc1ncccc1C(=O)OCC(=O)Nc1ccccc1OC(F)F
inhibition [7]: 58% | IC50 (Cruzipain [3]): 126 µM

Nc1ccccc1-c1nnc(C(=O)NCc2ccc(Oc3ccccc3)cc2)o1
IC50 (Cruzipain [1]): 6 µM | IC50 (Cruzipain [3]): 6 µM

Nc1ccccc1-c1nnc(C(=O)NCCN2CCNC2=O)o1
IC50 (Cruzipain [1]): > 100 µM

Nc1ccccc1-c1nnc(C(=O)NCc2cccc(-n3cccn3)c2)o1
IC50 (Cruzipain [1]): 17 µM

Nc1ncccc1C(=O)OCC(=O)NC1CCCCCC1
IC50 (Cruzipain [1]): 87 µM | inhibition [7]: 68% | Activity [5]: 250 nM

Cc1ccc(-c2cc(NC(=O)c3nnc(-c4ccccc4N)o3)[nH]n2)cc1
IC50 (Cruzipain [1]): 0.5 µM | IC50 (Cruzipain [2]): 0.5 µM

Cc1cc2cc(NC(=O)c3nnc(-c4ccccc4N)o3)ccc2[nH]1
IC50 (Cruzipain [1]): 6 µM | IC50 (Cruzipain [2]): 6 µM | IC50 (Cruzipain [3]): > 100 µM

Nc1ccccc1-c1nnc(C(=O)Nc2nc(-c3ccc(Cl)cc3)cs2)o1
IC50 (Cruzipain [1]): 3 µM

Nc1ccccc1-c1nnc(C(=O)NCCCN2CCCC2=O)o1
IC50 (Cruzipain [1]): > 100 µM | IC50 (Cruzipain [2]): > 100 µM | IC50 (Cruzipain [3]): > 100 µM | Activity [4]: > 200 µM | Activity [5]: inactive

Cc1cccc(C(=O)OCC(=O)Nc2cc(Cl)ccc2Cl)c1
inhibition [7]: 5% | IC50 (Cruzipain [3]): > 200 µM

Nc1ccccc1-c1nnc(C(=O)NCc2ccccc2N2CCOCC2)o1
IC50 (Cruzipain [1]): 38 µM

Nc1ccccc1-c1nnc(C(=O)NCc2ccnc(N3CCOCC3)c2)o1
IC50 (Cruzipain [1]): 83 µM | IC50 (Cruzipain [3]): 83 µM

Nc1ncccc1C(=O)NCC(=O)NC1CCCCC1
inhibition [7]: 16%

COc1ccc(OC)c(CNC(=O)c2nnc(-c3ccccc3N)o2)c1
IC50 (Cruzipain [1]): 8 µM | IC50 (Cruzipain [6]): 45 µM | IC50 (Cruzipain [2]): 8 µM

Cc1cc(NC(=O)c2nnc(-c3ccccc3N)o2)[nH]n1
IC50 (Cruzipain [1]): 11 µM | IC50 (Cruzipain [2]): 11 µM

Cn1nccc1NC(=O)c1nnc(-c2ccccc2N)o1
IC50 (Cruzipain [1]): > 100 µM | IC50 (Cruzipain [3]): > 100 µM

Nc1ccccc1C(=O)NCC(=O)NC1CCCCC1
inhibition [7]: 15%

Nc1ccccc1-c1nnc(C(=O)NCc2ccc(Cn3cccn3)cc2)o1
IC50 (Cruzipain [1]): 8 µM

CCN(CC)c1ccc(NC(=O)c2nnc(-c3ccccc3N)o2)cc1
IC50 (Cruzipain [1]): 36 µM

Nc1ccccc1-c1nnc(C(=O)Nc2cccc(N3CCCC3)c2)o1
IC50 (Cruzipain [1]): 7 µM | IC50 (Cruzipain [6]): 99 µM | IC50 (Cruzipain [2]): 7 µM | Activity [4]: 50 µM | inhibition [8]: Active

CC(NC(=O)c1nnc(-c2ccccc2N)o1)C12CC3CC(CC(C3)C1)C2 (stereo not drawn)
IC50 (Cruzipain [1]): 18 µM | IC50 (Cruzipain [3]): 18 µM

Nc1ccccc1-c1nnc(C(=O)NCCN2CCOCC2)o1
IC50 (Cruzipain [1]): > 100 µM | IC50 (Cruzipain [2]): > 100 µM | IC50 (Cruzipain [3]): > 100 µM

NC(=O)c1ccsc1NC(=O)COC(=O)c1cc(Br)ccc1N
inhibition [7]: 61% | IC50 (Cruzipain [3]): 90 µM

Nc1ccccc1-c1nnc(C(=O)Nc2ccc(N3CCOCC3)cc2)o1
IC50 (Cruzipain [1]): 62 µM | IC50 (Cruzipain [3]): 62 µM

Nc1ccccc1-c1nnc(C(=O)NCc2cccc3nsnc23)o1
IC50 (Cruzipain [1]): 6 µM

Nc1ccccc1-c1nnc(C(=O)Nc2cc(-c3ccccc3)[nH]n2)o1
IC50 (Cruzipain [1]): 0.8 µM | IC50 (Cruzipain [2]): 0.8 µM

COc1ccc(-c2cc(NC(=O)c3nnc(-c4ccccc4N)o3)n[nH]2)cc1
Activity [14]: Active | IC50 (Cruzipain [1]): 0.2 µM | IC50 (Cruzipain [2]): 0.2 µM | Activity [4]: 3.1 µM | inhibition [13]: Active

Nc1ccccc1-c1nnc(C(=O)NCc2ccnc(N3CCSCC3)c2)o1
IC50 (Cruzipain [1]): 23 µM

Cc1ccc(CNC(=O)c2nnc(-c3ccccc3N)o2)o1
IC50 (Cruzipain [1]): 14 µM

Nc1ccccc1-c1nnc(C(=O)NCc2cccc(N3CCOCC3)c2)o1
IC50 (Cruzipain [1]): 33 µM

CC(C)(C)c1cc(NC(=O)c2nnc(-c3ccccc3N)o2)[nH]n1
IC50 (Cruzipain [1]): 2 µM | IC50 (Cruzipain [2]): 2 µM

Nc1ccccc1-c1nnc(C(=O)N[C@H]2CCCCNC2=O)o1
IC50 (Cruzipain [1]): > 100 µM

Nc1ccccc1-c1nnc(C(=O)Nc2cc(-c3cccs3)[nH]n2)o1
inhibition [15]: Active | inhibition [16]: Active

Nc1ccccc1-c1nnc(C(=O)Nc2nnc(-c3ccc(Cl)cc3)s2)o1
IC50 (Cruzipain [1]): 4 µM | IC50 (Cruzipain [3]): 4 µM

Nc1ccccc1-c1nnc(C(=O)NCc2nc3ccccc3[nH]2)o1
IC50 (Cruzipain [1]): 17 µM
